# Compound activity as filed in PubChem.
# Tn7 DDE FP = inhibitors of Tn7 peptide binding to fibrin DD(E), primary screen, biochemical, fluorescence polarization, human fibrin, Tn7 probe; actives 0.13% (n = 370,000); FP displacement of FITC-Tn7 peptide from fibrin DD(E); 0% = median of compound wells per plate; AID 720508, 2013; inhibition, % at 8.3 µM; Fibrinogen beta chain (Homo sapiens), P02675;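 active = inhibition above the mean of compounds falling within the control limits plus 3 SD of them, cut at about 14% in these data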
# Target sequence (P02675 whole entry, looked up): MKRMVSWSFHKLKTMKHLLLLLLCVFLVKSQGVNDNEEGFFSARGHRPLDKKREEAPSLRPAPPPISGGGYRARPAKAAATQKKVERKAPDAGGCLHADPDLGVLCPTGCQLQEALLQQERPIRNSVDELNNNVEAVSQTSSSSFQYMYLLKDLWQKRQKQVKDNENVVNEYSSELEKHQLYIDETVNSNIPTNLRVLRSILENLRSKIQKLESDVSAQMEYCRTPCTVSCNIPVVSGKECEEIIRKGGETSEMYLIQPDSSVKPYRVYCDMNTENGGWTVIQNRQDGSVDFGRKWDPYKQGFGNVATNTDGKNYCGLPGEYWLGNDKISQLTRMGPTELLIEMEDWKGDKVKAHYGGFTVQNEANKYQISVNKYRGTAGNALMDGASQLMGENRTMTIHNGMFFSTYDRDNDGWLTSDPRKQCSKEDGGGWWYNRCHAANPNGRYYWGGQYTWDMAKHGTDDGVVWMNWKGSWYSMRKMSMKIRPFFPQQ
#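 Assay system: human fibrin DD(E). Input: DD(E) 2 µM final. Medium: Tris buffer with calcium and detergent, pH 7.8. Compound dosing: single point at 8.3 µM. Timing: 10 min plus 3 h, room temperature. Technique: fluorescence polarization of the labelled Tn7 tracer. Read-out: percent inhibition. Replicates: singlicate testing.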
# CRFBP-R2 agonist = agonists of CRF-BP/CRF-R2 complex, primary screen, cell-based, HEK293, calcium dye fluorescence, uHTS; actives 0.46% (n = 350,000); activation, % at 13.2 µM; calcium dye fluorescence (FLIPR); percent of saturating CRF peptide response;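 active = activation of at least 50%, plus an integration ratio under a set limit after plate pattern correction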
# Tn6 DDE FP = inhibitors of Tn6 peptide binding to fibrin DD(E), primary screen, biochemical, fluorescence polarization, human fibrin, Tn6 probe | Fibrinogen beta chain (Homo sapiens), P02675 | Fibrin DD(E) TRITC-Tn6 fluorescence polarization displacement | inhibition, % at 8.3 µM | actives 0.21% (n = 370,000);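 active = inhibition above a per-campaign cutoff: mean of compounds within control limits plus 3 SD, cut at about 15% in these data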
# CRFBP-R2 block = antagonists of CRF-BP/CRF-R2 complex, primary screen, cell-based, HEK293, calcium dye fluorescence, uHTS. CRF-induced calcium fluorescence. inhibition, % at 11.8 µM. actives 0.59% (n = 350,000). AID 588475, 2011;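 active = inhibition of the ligand-induced calcium signal above about 50% at the single tested concentration, limit read from the data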
# Numbers stand for hits; . = inactive; / = no result given. This is a sample that favours compounds with a hit; in the whole collection about 1.3% have one here.
SMILES,Tn7 DDE FP,CRFBP-R2 agonist,Tn6 DDE FP,CRFBP-R2 block
COC(=O)CN1C(=O)S/C(=C/c2ccc(N3CCCCC3)o2)C1=O,.,57,.,.
CC(=O)Nc1nnc(S(N)(=O)=O)s1,.,.,.,.
CC(C)C(Cl)=NOC(=O)Nc1ccc(F)cc1,.,.,20,.
O=C(O)c1ccccc1N/N=C/c1c(Sc2nnnn2-c2ccccc2)nc2ccccn2c1=O,.,.,.,.
CCCc1cc(=O)[nH]c(SCC(=O)Nc2ccc(OC(F)F)cc2)n1,.,.,.,66
CN1CCCCC(NC(=O)CSc2ccccc2)C1=O (stereo not given),.,/,.,/
Fc1ccc(C2CC(c3ccco3)=NN2c2ccccc2)cc1 (stereo not given),.,.,.,.
Cc1ccc(-n2[nH]c(C)c(/C=N/Nc3ccc([N+](=O)[O-])cc3[N+](=O)[O-])c2=O)cc1,.,.,.,112
O=C(CNC(=O)C1CCCCC1)Nc1ccc(F)c(Cl)c1,.,.,.,65
Fc1ccc(CSc2ccc3nnc(-c4cccs4)n3n2)cc1,.,.,.,.
CC1(C)CC(=O)C=C(NNC(=O)c2cccnc2)C1,.,.,.,.
CC1CCN(c2ccc3c(c2)S(=O)(=O)c2cccc(C(=O)NC[C@@H]4CCCO4)c2C3=O)CC1,.,.,.,.
Nc1c(C(=O)Nc2nccs2)sc2nc(-c3cccs3)cc(C(F)(F)F)c12,.,68,.,.
Nc1ccn([C@@H]2O[C@H](CO)[C@@H](O)[C@@H]2O)c(=O)n1,15,.,16,.
COC(=O)CCC(=O)Nc1ccc(Cl)c(Cl)c1,.,.,.,.
O=C(OCc1cn(Cc2cccc(F)c2F)nn1)N1CCCC1,.,/,.,/
COc1ccc(C(C)NC(=O)c2ccccc2Br)cc1OC (stereo not given),.,.,.,.
O=C1/C(=C\c2ccc(O)c(O)c2)C(c2ccccc2)=NN1c1ccccc1,.,.,.,.
CCN(CC)c1ccc2nc3c4ccccc4c(=O)cc-3oc2c1,.,.,105.1,.
N#Cc1nc(Nc2cccc(Cl)c2)c2ncn(C3CCCC3)c2n1,.,.,.,96.6
COc1ccc(S(=O)(=O)N(c2onc(C)c2Cl)S(=O)(=O)c2ccc(OC)cc2)cc1,.,.,.,50.5
Fc1ccc(F)c(Cn2ccc3ccc(-c4ccc5ccn(Cc6cc(F)ccc6F)c5c4)cc32)c1,.,/,.,/
Nc1ccn(C2OC(CO)C(O)C2O)c(=O)n1 (stereo not given),.,/,.,/
Cc1ccc2nc(Cl)c(/C=C/C(=O)c3ccco3)cc2c1,.,.,.,101
CC1C(=O)C(C)C(c2cc(Br)ccc2O)NC1c1cc(Br)ccc1O (stereo not given),.,.,.,58
SMILES,Tn7 DDE FP,CRFBP-R2 agonist,Tn6 DDE FP,CRFBP-R2 block
CC(C)c1ccc(NC(=S)NN2CCOCC2)cc1,.,83,.,50
COCCCN1C(=O)[C@H](CC(=O)NCc2cccc(C(F)(F)F)c2)[C@]2(C(=O)OC)CCCCC=C12,.,/,.,/
COc1ccc(C2=NS(=O)(=O)N(C)C(C(=O)N3CCN(C)CC3)=C2)cc1,.,.,.,.
Cc1ccc(S(=O)(=O)NC2=NCN(C3CCN(Cc4ccccc4)CC3)CN2)cc1,.,.,.,108.9
O=C(COC(=O)COc1ccc(Cl)cc1)NCc1ccc2c(c1)OCO2,.,.,.,.
CC1=NN(C(=O)c2csc(C)c2)C(O)(C(F)(F)F)C1 (stereo not given),.,.,.,.
CCCCC(=O)c1c(O)c2ccccc2oc1=O,.,.,.,.
CC(C)(C)C(=O)NC(=S)NCCc1ccccc1,.,.,.,51
Cc1cccc(NC(=O)N2CCC(N(C)CCC(C)C)CC2)c1,.,/,.,/
O=c1c(Cl)c(Cl)cnn1Cc1nnc(-c2ccccc2Br)o1,.,157,.,.
CC(=O)CC[C@H]1CC[C@]2(CCCN(C(=O)c3ccno3)C2)O1,.,/,.,/
CCOC(=O)c1ccc(NC(=O)c2cccc3c2C(=O)N(CC2CCCO2)C3)cc1 (stereo not given),.,82,.,60
